Experimental data gathered from unrelated publications.
Compare with care: the assays were run in different laboratories.
SLC18A2: Synaptic vesicular amine transporter (SLC18A2, Homo sapiens, UniProt Q05940)
CA1: Carbonic anhydrase 1 (CA1, Homo sapiens, UniProt P00915)
LATS1: Serine/threonine-protein kinase LATS1 (LATS1, Homo sapiens, UniProt O95835)

Compound	target	observed	mode	method	pH	notes	IC50 [µM]
OC1(c2ccc(Cl)c(C(F)(F)F)c2)CCN(CCCC(c2ccc(F)cc2)c2ccc(F)cc2)CC1	SLC18A2	transporter uptake	inhibitor	radiometric		cell membranes	0.594
COc1ccnc(C[S+]([O-])c2nc3ccc(OC(F)F)cc3[nH]2)c1OC (centres unmarked)	CA1	enzyme activity	inhibitor	absorbance	pH 7.4		10.6
OC1(c2ccc(-c3ccnc4[nH]cc(F)c34)cc2)CCCNC1 (centres unmarked)	LATS1	target engagement in cells		BRET			9.97
O=C(O)COCCN1CCN(C(c2ccccc2)c2ccc(Cl)cc2)CC1 (centres unmarked)	CA1	enzyme activity	inhibitor	absorbance	pH 7.4		14.6
CCOc1ccccc1OCCN[C@H](C)Cc1ccc(OC)c(S(N)(=O)=O)c1	SLC18A2	transporter uptake	inhibitor				1.86
Cc1cc(-c2ccnc3[nH]cc(F)c23)cc(F)c1[C@@]1(O)[C@H](C)CN(C2CCS(=O)(=O)CC2)C[C@@H]1C	LATS1	target engagement in cells		BRET			0.136
N#Cc1ccc2[nH]cc(CCCCN3CCN(c4ccc5oc(C(N)=O)cc5c4)CC3)c2c1	SLC18A2	transporter uptake	inhibitor	radiometric		cell membranes	0.069
C=CCNc1c2c([nH]c(=O)c1C(=O)OCC)CCC2	Gag-Pol polyprotein, reverse transcriptase (gag-pol, Human immunodeficiency virus 1, UniProt P03366)	enzyme activity	inhibitor				> 100
OC1(c2ccc(-c3ccnc4[nH]cc(F)c34)cc2)CNC1	LATS1	target engagement in cells		BRET			28.4
Nc1nc2c(ncn2COCCO)c(=O)[nH]1	CA1	enzyme activity	inhibitor	absorbance	pH 7.4		10.8
OC1(c2ccc(-c3ccnc4[nH]cc(F)c34)cc2)CCNC1 (centres unmarked)	LATS1	target engagement in cells		BRET			10.3
Clc1ccc(Cn2c(CN3CCCC3)nc3ccccc32)cc1	SLC18A2	transporter uptake	inhibitor				7.23
NC(=O)c1nnn(Cc2cc(Cl)c(C(=O)c3ccc(Cl)cc3)c(Cl)c2)c1N	Alpha-2A adrenergic receptor (ADRA2A, Homo sapiens, UniProt P08913)	cAMP	antagonist				0.612
Cc1cc(-c2ccnc3[nH]cc(F)c23)cc(F)c1[C@@]1(O)[C@H](C)CN(C2COC2)C[C@@H]1C	LATS1	target engagement in cells		BRET			0.058
CCOCCn1c(C2CCN(CCc3ccc(C(C)(C)C(=O)O)cc3)CC2)nc2ccccc21	CA1	enzyme activity	inhibitor	absorbance	pH 7.4		14
COc1cc2ncnc(Nc3ccc(F)c(Cl)c3)c2cc1NC(=O)/C=C/CN1CCCCC1	SLC18A2	transporter uptake	inhibitor	radiometric		cell membranes	0.433
OCCOCCN1CCN(C(c2ccccc2)c2ccc(Cl)cc2)CC1 (centres unmarked)	CA1	enzyme activity	inhibitor	absorbance	pH 7.4		15.1
CCCCN(CCCC)CCC(O)c1cc2c(Cl)cc(Cl)cc2c2cc(C(F)(F)F)ccc12 (centres unmarked)	SLC18A2	transporter uptake	inhibitor	radiometric		cell membranes	0.94
CC(=O)N1C[C@@H](C)[C@](O)(c2c(C)cc(-c3ccnc4[nH]cc(F)c34)cc2F)[C@@H](C)C1	LATS1	target engagement in cells		BRET			0.077
CC(C)[C@H](N)C(=O)OCCOCn1cnc2c(=O)[nH]c(N)nc21	Carbonic anhydrase 2 (CA2, Homo sapiens, UniProt P00918)	enzyme activity	inhibitor	absorbance	pH 7.4		9.1
